What all share (format): functional
Assay [1] deals with Oryctolagus cuniculus. In words: Febrile responses of compound was measured in rabbit after iv injection at the dose of 3 mg/kg. A digest of the protocol:
(§1)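 Rabbits (strain HYL A, 3–3.5 kg), three per specimen, per French/European pharmacopoeia. Compound dissolved in pyrogen-free isotonic saline and given iv, first at 1 mg/kg. Rectal temperature recorded continuously and automatically. A specimen was judged nonpyrogenic if no rabbit rose above 0.5 °C; such specimens then went on to 3, 5 and 10 mg/kg. ΔT reported per rabbit, with the mean.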

Assay [2] relates to Oryctolagus cuniculus. The experiment in a line: Febrile responses of compound was measured in rabbit after iv injection at the dose of 1 mg/kg. A digest of the protocol: as §1
Assay [3] concerns Oryctolagus cuniculus. In words: Febrile responses of compound was measured in rabbit after iv injection at the dose of 5 mg/kg. The procedure, abridged: as §1
The test system of assay [4] is Mus musculus. In words: Adjuvant activity was measured after sc administration in phosphate buffer saline (PBS) to mice with BSA and expressed as secondary response. A digest of the protocol:
(§2)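 Female Swiss mice, 5–6 weeks old. BSA antigen given sc in PBS: 0.5 mg to prime, then 0.1 mg one month later as boost. Glycopeptide (0.1 mg) given with the priming injection. Sera pooled on day 21 for the primary titer; on day 37 sera titrated individually for the secondary titer. Titer is log of highest serum dilution agglutinating BSA-coated sheep RBC (passive hemagglutination). Student's t test vs controls.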

Assay [5] concerns Mus musculus. In words: Adjuvant activity was measured after sc administration in phosphate buffer saline (PBS) to mice with BSA and expressed as primary response. A digest of the protocol: as §2
In assay [6] the test system is Oryctolagus cuniculus. In words: Febrile responses of compound was measured in rabbit after iv injection at the dose of 10 mg/kg. A digest of the protocol: as §1
The test system of assay [7] is Klebsiella pneumoniae. In words: Protective activity against Klebsiella pneumoniae was measured as number of survivors to the number of total animals used; 10/24.
For assay [8], the system named is Klebsiella pneumoniae. In words: Protective activity against Klebsiella pneumoniae was measured as difference between the percentage of survivors in treated group and its respective control group. The arrangement: concentration or dose not given beside the values. The procedure, abridged: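 Mice, 24 per group. Compound given iv at 100 μg on day 0; on day +1, intramuscular challenge with 10^4 K. pneumoniae. Mortality followed from day 1 to day 15. Protection is the percentage of survivors in the treated group minus that in its control group at day +15.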

The test system of assay [9] is Klebsiella pneumoniae. In words: Protective activity against Klebsiella pneumoniae was measured as number of survivors to the number of total animals used; 0/24.
Assay [10] has as its system Klebsiella pneumoniae. In words: Protective activity against Klebsiella pneumoniae was measured as number of survivors to the number of total animals used; 16/24.
The subject of assay [11] is Klebsiella pneumoniae. In words: Protective activity against Klebsiella pneumoniae was measured as number of survivors to the number of total animals used; 7/24.
Assay [12] concerns Klebsiella pneumoniae. The experiment in a line: Protective activity against Klebsiella pneumoniae was measured as number of survivors to the number of total animals used; 3/24.
The test system of assay [13] is Klebsiella pneumoniae. In words: Protective activity against Klebsiella pneumoniae was measured as number of survivors to the number of total animals used; 4/24.
Assay [14] concerns Klebsiella pneumoniae. In words: Protective activity against Klebsiella pneumoniae was measured as number of survivors to the number of total animals used; 8/24.
In assay [15] the test system is Klebsiella pneumoniae. In words: Protective activity against Klebsiella pneumoniae was measured as number of survivors to the number of total animals used;15/24.

Values joined by “and” are separate entries in the source; they are usually repeats but may differ in a detail not shown here. Equal values may be shown once.

Consider `COC(=O)CC[C@H](NC(=O)[C@H](C)NC(=O)[C@@H](C)OC1C(O)C(CO)OC(O)C1NC(C)=O)C(=O)OC` (stereo partly specified), for which the “Delta T” value with Oryctolagus cuniculus [1] (3 mg/kg) is 0.4 °C and 0.17 °C; in the assay with Oryctolagus cuniculus [2] (1 mg/kg) it was 0.33 °C and 0.13 °C; in the assay with Oryctolagus cuniculus [3] (5 mg/kg), 1.1 °C and 0.9 °C.

For `CC(=O)NC1C(O)OC(CO)C(O)C1O[C@H](C)C(=O)N[C@@H](C)C(=O)N[C@@H](CCC(N)=O)C(=O)O` (stereo partly specified), in the assay on Mus musculus [4], the Secondary response was 7.35. Besides, the “Delta T” value in the assay with Oryctolagus cuniculus [1] is 0.9 °C; in the assay on Oryctolagus cuniculus [2], 0.03 °C. Besides, the Primary response with Mus musculus [5] came to 2.97.

Take `CCCCCOC(=O)[C@H](CCC(N)=O)NC(=O)[C@H](C)NC(=O)[C@@H](C)OC1C(O)C(CO)OC(O)C1NC(C)=O` (stereo partly specified): the Secondary response in the assay on Mus musculus [4] was 7.8. The “Delta T” value with Oryctolagus cuniculus [1] is 0.03 °C; with Oryctolagus cuniculus [2] it was 0.1 °C; in the assay with Oryctolagus cuniculus [6], 0.13 °C. In addition, the Primary response with Mus musculus [5] is reported as 1.64. Moreover, in the assay on Klebsiella pneumoniae [7], the Survivors came out at 10 N/total. This molecule also had a Protection with Klebsiella pneumoniae [8] of 37%.

As for `CC(=O)NC1C(O)OC(CO)C(O)C1O[C@H](C)C(=O)N[C@@H](C)C(=O)N[C@@H](CCC(=O)O)C(=O)O` (stereo partly specified), the “Delta T” value was 0.8 °C in the assay on Oryctolagus cuniculus [1]; 0.37 °C and 0.5 °C in the assay with Oryctolagus cuniculus [2] (1 mg/kg).

On to `CCOC(=O)[C@H](CCC(N)=O)NC(=O)[C@H](C)NC(=O)[C@@H](C)OC1C(O)C(CO)OC(O)C1NC(C)=O` (stereo partly specified), for which the Secondary response with Mus musculus [4] is on record as 9.53. The “Delta T” value with Oryctolagus cuniculus [1] was 0.03 °C; with Oryctolagus cuniculus [2], 0.23 °C; with Oryctolagus cuniculus [6] (10 mg/kg) it was 0.47 °C and 0.32 °C. Besides, the Primary response in the assay on Mus musculus [5] is on record as 4.64. In the assay with Klebsiella pneumoniae [9], this molecule yielded a Survivors of 0 N/total. Moreover, the Protection with Klebsiella pneumoniae [8] came out at 0%.

Turning to `CC(=O)NC1C(O)OC(CO)C(O)C1O[C@H](C)C(=O)N[C@@H](C)C(=O)N[C@@H](CCC(N)=O)C(N)=O` (stereo partly specified), the “Delta T” value with Oryctolagus cuniculus [1] is 0.2 °C; with Oryctolagus cuniculus [2] it was 0.1 °C; with Oryctolagus cuniculus [3], 0.67 °C.

Turning to `CCCCOC(=O)[C@H](CCC(N)=O)NC(=O)[C@H](C)NC(=O)[C@@H](C)OC1C(O)C(CO)OC(O)C1NC(C)=O` (stereo partly specified), the Secondary response in the assay with Mus musculus [4] was determined as 8.43. Besides, the “Delta T” value stood at 0.26 °C in the assay with Oryctolagus cuniculus [1], 0.03 °C in the assay on Oryctolagus cuniculus [2] and 0.3 °C in the assay on Oryctolagus cuniculus [6]. For the same molecule, in the assay with Mus musculus [5], the Primary response is given as 4.21. The Survivors in the assay on Klebsiella pneumoniae [10] came out at 16 N/total. Also, the Protection in the assay with Klebsiella pneumoniae [8] is given as 63%.

Regarding `CCCOC(=O)[C@H](CCC(N)=O)NC(=O)[C@H](C)NC(=O)[C@@H](C)OC1C(O)C(CO)OC(O)C1NC(C)=O` (stereo partly specified), in the assay on Klebsiella pneumoniae [11], the Survivors is given as 7 N/total. Besides, the Secondary response in the assay with Mus musculus [4] turned out to be 9.52. Moreover, the “Delta T” value stood at 0.43 °C in the assay with Oryctolagus cuniculus [1], 0.2 °C in the assay on Oryctolagus cuniculus [2] and 0.07 degrees C with Oryctolagus cuniculus [6]. The Primary response in the assay on Mus musculus [5] came out at 4.64. The Protection in the assay with Klebsiella pneumoniae [8] was found to be 25%.

As for `COC(=O)[C@H](CCC(N)=O)NC(=O)[C@H](C)NC(=O)[C@@H](C)OC1C(O)C(CO)OC(O)C1NC(C)=O` (stereo partly specified), in the assay with Mus musculus [4], the Secondary response came out at 8.72. Moreover, the “Delta T” value in the assay on Oryctolagus cuniculus [1] stood at 0.23 °C; in the assay on Oryctolagus cuniculus [2], 0.1 °C; in the assay with Oryctolagus cuniculus [6], 0.1 °C. Further, in the assay on Mus musculus [5], the Primary response is listed as 3.85. In the assay on Klebsiella pneumoniae [12], this molecule displayed a Survivors of 3 N/total. The molecule also yielded a Protection in the assay on Klebsiella pneumoniae [8] of 8%.

`CCCCCCCCCCOC(=O)[C@H](CCC(N)=O)NC(=O)[C@H](C)NC(=O)[C@@H](C)OC1C(O)C(CO)OC(O)C1NC(C)=O` (stereo partly specified): the Secondary response with Mus musculus [4] is recorded as 9.1. Further, the “Delta T” value came out at 0.17 °C in the assay with Oryctolagus cuniculus [1], 0.2 °C with Oryctolagus cuniculus [2] and 0.23 °C in the assay with Oryctolagus cuniculus [6]. Besides, the Primary response in the assay on Mus musculus [5] was determined as 3.64. In addition, in the assay with Klebsiella pneumoniae [13], the Survivors is on record as 4 N/total. In the assay on Klebsiella pneumoniae [8], the Protection is 12%.

Consider `CCCCCCOC(=O)[C@H](CCC(N)=O)NC(=O)[C@H](C)NC(=O)[C@@H](C)OC1C(O)C(CO)OC(O)C1NC(C)=O` (stereo partly specified), for which, in the assay with Mus musculus [4], the Secondary response turned out to be 7.71. Further, the “Delta T” value in the assay on Oryctolagus cuniculus [1] is 0.2 °C; in the assay with Oryctolagus cuniculus [2], 0.13 °C; with Oryctolagus cuniculus [6] it was 0.13 °C. Besides, the Primary response in the assay with Mus musculus [5] was determined as 2.75. Moreover, in the assay on Klebsiella pneumoniae [14], the Survivors is reported as 8 N/total. In the assay on Klebsiella pneumoniae [8], the Protection stood at 29%.

`CC(=O)N[C@H]1C(O)O[C@H](CO)[C@@H](O)[C@@H]1O[C@H](C)C(=O)N[C@@H](C)C(=O)N[C@H](CCC(=O)O)C(N)=O` (stereo partly specified) [MURAMYL DIPEPTIDE] had a Survivors in the assay with Klebsiella pneumoniae [15] of 15 N/total. Also, the Secondary response with Mus musculus [4] amounted to 8.34. Besides, the “Delta T” value in the assay on Oryctolagus cuniculus [2] stood at 0.76 °C. Moreover, the Primary response with Mus musculus [5] turned out to be 3.64. In the assay with Klebsiella pneumoniae [8], this molecule registered a Protection of 58%.

(Values after ChEMBL document CHEMBL1121936, “Apyrogenic, adjuvant-active N-acetylmuramyl-dipeptides” (1982).)
